Columns and labels:
Mu-type opioid receptor [1] = biological target: T1, Mu-type opioid receptor (Rattus norvegicus, UniProt P33535); assay: Agonist activity at mu opioid receptor in rat brain membranes assessed as stimulation of [35S]GTPgammaS binding after 60 mins in presence of GDP; assay type: functional, cell membranes
[2] = biological target: Delta-type opioid receptor (Rattus norvegicus, UniProt P33533); assay: Displacement of [3H]-DIDI from delta opioid receptor in Wistar rat brain membranes after 45 mins by liquid scintillation counting analysis; assay type: cell membranes, Membrane
Delta-type opioid receptor, sequence (P33533 whole entry): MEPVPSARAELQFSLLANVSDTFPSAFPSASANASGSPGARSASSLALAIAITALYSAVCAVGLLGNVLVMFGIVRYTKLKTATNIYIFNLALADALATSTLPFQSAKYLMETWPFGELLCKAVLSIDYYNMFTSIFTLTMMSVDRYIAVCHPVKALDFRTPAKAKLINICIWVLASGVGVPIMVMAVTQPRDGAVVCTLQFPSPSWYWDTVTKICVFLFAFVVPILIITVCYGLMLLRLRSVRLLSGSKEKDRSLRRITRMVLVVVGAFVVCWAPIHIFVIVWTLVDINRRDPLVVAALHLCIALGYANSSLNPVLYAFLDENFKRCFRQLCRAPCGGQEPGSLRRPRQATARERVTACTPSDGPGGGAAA

[3] = biological target: Kappa-type opioid receptor (Cavia porcellus, UniProt P41144); assay: Displacement of [3H]-U69,593 from kappa opioid receptor in guinea pig brain membranes after 2 hrs by liquid scintillation counting analysis; assay type: cell membranes, Membrane
Kappa-type opioid receptor, sequence (P41144 whole entry): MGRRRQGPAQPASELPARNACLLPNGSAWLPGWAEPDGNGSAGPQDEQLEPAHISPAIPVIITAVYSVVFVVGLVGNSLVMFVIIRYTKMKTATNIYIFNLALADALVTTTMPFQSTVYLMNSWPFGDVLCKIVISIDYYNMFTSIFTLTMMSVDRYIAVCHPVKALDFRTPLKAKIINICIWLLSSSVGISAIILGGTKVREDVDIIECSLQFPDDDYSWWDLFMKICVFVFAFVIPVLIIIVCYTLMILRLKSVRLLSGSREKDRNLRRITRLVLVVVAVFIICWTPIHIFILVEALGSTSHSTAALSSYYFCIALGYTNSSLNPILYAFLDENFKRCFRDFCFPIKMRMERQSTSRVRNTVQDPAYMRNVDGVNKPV
How it was run: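 Guinea pig brain membranes incubated 2 h at 0 °C with 0.80 nM [3H]U69,593 plus competitor. IC50 taken from log-dose displacement curves.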

Rattus norvegicus = species on record: Rattus norvegicus; assay: Selectivity ratio of Ki for delta opioid receptor in Wistar rat brain membranes to Ki for mu opioid receptor in Wistar rat brain membranes; assay type: cell membranes; conditions: Membrane
Mu-type opioid receptor [4] = biological target: T1, Mu-type opioid receptor; assay: Displacement of [3H]-DAMGO from mu opioid receptor in Wistar rat brain membranes after 45 mins by liquid scintillation counting analysis; assay type: cell membranes, Membrane
Mu-type opioid receptor [5] = biological target: Mu-type opioid receptor (Cavia porcellus, UniProt P97266); assay: Agonist activity at mu opioid receptor in guinea pig ileum; assay type: tissue-based
Mu-type opioid receptor (Cavia porcellus, UniProt P97266), sequence (P97266 whole entry): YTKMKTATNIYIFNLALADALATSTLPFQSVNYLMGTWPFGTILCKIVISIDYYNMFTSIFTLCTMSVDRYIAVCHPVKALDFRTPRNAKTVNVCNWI
How it was run: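 Isolated guinea pig ileum (MOR) and mouse vas deferens (DOR) bioassays; Leu-enkephalin dose-response curve run as standard on each preparation, test IC50 values normalized to it.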

T1 sequence (P33535 whole entry): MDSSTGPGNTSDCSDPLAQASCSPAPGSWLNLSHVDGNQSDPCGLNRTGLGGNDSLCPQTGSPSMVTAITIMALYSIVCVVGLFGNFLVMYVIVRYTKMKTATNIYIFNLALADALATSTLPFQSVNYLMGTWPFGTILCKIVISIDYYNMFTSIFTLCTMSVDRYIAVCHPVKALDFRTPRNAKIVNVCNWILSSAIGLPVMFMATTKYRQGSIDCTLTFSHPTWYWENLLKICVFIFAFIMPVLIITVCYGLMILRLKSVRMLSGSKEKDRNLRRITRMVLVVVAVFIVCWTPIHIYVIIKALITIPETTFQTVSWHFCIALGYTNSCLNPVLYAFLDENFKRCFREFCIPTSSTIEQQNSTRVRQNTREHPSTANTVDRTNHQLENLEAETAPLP

Compound	EC50 (Mu-type opioid receptor [1]; read-out: pEC50 (converted)) [µM]	Ki [2] [µM]	EC50 (Mu-type opioid receptor [1]; read-out: EC50) [µM]	Ki [3] [µM]	IC50 [2] [µM]	Ratio Ki (Rattus norvegicus)	IC50 (Mu-type opioid receptor [4]) [µM]	Ki (Mu-type opioid receptor [4]) [µM]	IC50 (Mu-type opioid receptor [5]) [µM]
NC(=O)[C@@H]1C/N=C(/N2CCCCC2)NC[C@@H](NC(=O)[C@@H](N)Cc2ccc(O)cc2)C(=O)NCC(=O)N[C@@H](Cc2ccccc2)C(=O)N1 (stereo in doubt; 14c)	7.59	3.5	–	–	–	–	–	–	–
CC(C)C[C@@H]1NC(=O)[C@H](Cc2ccccc2)NC(=O)CNC(=O)[C@H](NC(=O)[C@@H](N)Cc2ccc(O)cc2)CCCN/C(N(C)C)=N\CCC[C@@H](C(N)=O)NC1=O	1.55	0.146	1.52	> 0.5	0.195	10.2	0.0195	0.0143	–
CN(C)/C1=N/C[C@@H](C(N)=O)NC(=O)[C@H](Cc2ccccc2)NC(=O)CNC(=O)[C@H](NC(=O)[C@@H](N)Cc2ccc(O)cc2)CN1	–	–	1.83	–	–	–	–	–	–
NC(=O)[C@@H]1CNC(=S)NC[C@@H](NC(=O)[C@@H](N)Cc2ccc(O)cc2)C(=O)NCC(=O)N[C@@H](Cc2ccccc2)C(=O)N1 (stereo in doubt; 7a)	–	–	–	–	–	–	–	–	0.00176
NC(=O)[C@@H]1C/N=C(/N2CCCCC2)NC[C@@H](NC(=O)[C@@H](N)Cc2ccc(O)cc2)C(=O)NCC(=O)N[C@@H](Cc2ccccc2)C(=O)N1 (stereo in doubt; 14b)	4.17	–	–	–	4.9	–	–	–	–
NC(=O)[C@@H]1C/N=C(/N2CCCC2)NC[C@@H](NC(=O)[C@@H](N)Cc2ccc(O)cc2)C(=O)NCC(=O)N[C@@H](Cc2ccccc2)C(=O)N1 (stereo in doubt; 13c)	4.79	–	–	> 0.5	–	–	–	–	–
CC(C)C[C@@H]1NC(=O)[C@H](Cc2ccccc2)NC(=O)CNC(=O)[C@H](NC(=O)[C@@H](N)Cc2ccc(O)cc2)CCCNC(=S)NCCC[C@@H](C(N)=O)NC1=O	0.603	0.0757	0.589	–	0.0977	8.3	0.0123	0.0091	–
CC(C)C[C@@H]1NC(=O)[C@H](Cc2ccccc2)NC(=O)CNC(=O)[C@H](NC(=O)[C@@H](N)Cc2ccc(O)cc2)CCCN/C(N)=N\CCC[C@@H](C(N)=O)NC1=O	–	0.108	3.01	> 0.5	0.145	5.9	0.0251	0.0184	–
CN/C1=N/C[C@@H](C(N)=O)NC(=O)[C@H](Cc2ccccc2)NC(=O)CNC(=O)[C@H](NC(=O)[C@@H](N)Cc2ccc(O)cc2)CN1 (stereo in doubt; 10b)	1.62	–	–	–	–	–	–	–	–
NC(=O)[C@@H]1C/N=C(/N2CCCC2)NC[C@@H](NC(=O)[C@@H](N)Cc2ccc(O)cc2)C(=O)NCC(=O)N[C@@H](Cc2ccccc2)C(=O)N1 (stereo in doubt; 13b)	2.82	–	–	> 0.5	–	–	–	–	–
NC(=O)[C@@H]1C/N=C(/N2CCCCC2)NC[C@@H](NC(=O)[C@@H](N)Cc2ccc(O)cc2)C(=O)NCC(=O)N[C@@H](Cc2ccccc2)C(=O)N1 (stereo in doubt; 14a)	1.45	–	–	–	–	–	–	–	0.398
CC(C)C[C@@H]1NC(=O)[C@H](Cc2ccccc2)NC(=O)CNC(=O)[C@H](NC(=O)[C@@H](N)Cc2ccc(O)cc2)CCCN/C(N2CCCC2)=N\CCC[C@@H](C(N)=O)NC1=O	8.13	0.628	8.01	–	0.832	3.6	0.234	0.175	–
NC(=O)[C@@H]1C/N=C(/N2CCCC2)NC[C@@H](NC(=O)[C@@H](N)Cc2ccc(O)cc2)C(=O)NCC(=O)N[C@@H](Cc2ccccc2)C(=O)N1 (stereo in doubt; 13a)	1.07	–	–	> 0.5	–	–	–	–	–
CS/C1=N/CCC[C@@H](C(N)=O)NC(=O)[C@H](CC(C)C)NC(=O)[C@H](Cc2ccccc2)NC(=O)CNC(=O)[C@H](NC(=O)[C@@H](N)Cc2ccc(O)cc2)CCCN1	0.661	0.191	0.652	–	0.251	9.1	0.0288	0.021	–
CN/C1=N/C[C@@H](C(N)=O)NC(=O)[C@H](Cc2ccccc2)NC(=O)CNC(=O)[C@H](NC(=O)[C@@H](N)Cc2ccc(O)cc2)CN1 (stereo in doubt; 10a)	0.282	–	–	–	–	–	–	–	–
C/N=C1/NCCC[C@@H](C(N)=O)NC(=O)[C@H](CC(C)C)NC(=O)[C@H](Cc2ccccc2)NC(=O)CNC(=O)[C@H](NC(=O)[C@@H](N)Cc2ccc(O)cc2)CCCN1	–	0.185	1.23	> 0.3	0.245	10.3	0.024	0.0179	–

— ChEMBL document CHEMBL2401649, “Cyclic enkephalins with a diversely substituted guanidine bridge or a thiourea bridge: synthesis, biological and structural evaluations” (J Med Chem, 2013)
